From ChEMBL document CHEMBL1122160, “Structure--activity relationships of nogalamycin analogues” (1982)

Tests used:
[1] = system: L1210; assay: Micromolar concentration required to inhibit the growth of L1210 cells by 50% was determined; format: functional; conditions: Mus musculus, read-out: ID50 (the source's name)
[2] = system: L1210; assay: Micromolar concentration required to inhibit the growth of L1210 cells by 90% was determined; format: functional, Mus musculus
[3] = system: Mus musculus; assay: […] percent increase in life span of mice injected intraperitoneally with P-388 leukemia after administration (50 mg/kg)/day; format: functional
Procedure, shortened: (§1)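 P-388 leukemia cells (10^6) implanted intraperitoneally in mice on day 0, following a standard National Cancer Institute protocol. Drug was given daily on days 1-9, or on days 1, 5 and 9 for some analogues. Dose level is as in each line.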

[4] = system: Mus musculus; assay: Tested for antitumor activity in vivo and the weight change in grams for the tumor in mouse was determined; format: functional
Procedure, shortened: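 Mice received 10^6 P-388 leukemia cells intraperitoneally on day 0, following the standard NCI protocol. Drug was injected daily on days 1-9, or only on days 1, 5 and 9 for certain analogues.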

[5] = system: Mus musculus; assay: […] percent increase in life span of mice injected intraperitoneally with P-388 leukemia after administration (1.25 mg/kg)/day; format: functional; procedure, shortened: as §1
[6] = system: Mus musculus; assay: […] percent increase in life span of mice injected intraperitoneally with P-388 leukemia after administration (8 mg/kg)/day; format: functional; procedure, shortened: as §1
[7] = system: Mus musculus; assay: […] percent increase in life span of mice injected intraperitoneally with P-388 leukemia after administration (33 mg/kg)/day; format: functional; procedure, shortened: as §1
[8] = system: Mus musculus; assay: […] percent increase in life span of mice injected intraperitoneally with P-388 leukemia after administration (12.5 mg/kg)/day; format: functional; procedure, shortened: as §1
[9] = system: Mus musculus; assay: […] percent increase in life span of mice injected intraperitoneally with P-388 leukemia after administration (20 mg/kg)/day; format: functional; procedure, shortened: as §1
[10] = system: Mus musculus; assay: […] percent increase in life span of mice injected intraperitoneally with P-388 leukemia after administration (5 mg/kg)/day; format: functional; procedure, shortened: as §1
[11] = system: Mus musculus; assay: In vivo percent increase in life span of mice injected intraperitoneally with P-388 leukemia after administration (25 mg/kg)/day
[12] = system: Mus musculus; assay: […] percent increase in life span of mice injected intraperitoneally with P-388 leukemia after administration (10 mg/kg)/day; format: functional; procedure, shortened: as §1
[13] = system: Mus musculus; assay: […] percent increase in life span of mice injected intraperitoneally with P-388 leukemia after administration (1 mg/kg)/day; format: functional; procedure, shortened: as §1
[14] = system: Mus musculus; assay: […] percent increase in life span of mice injected intraperitoneally with P-388 leukemia after administration (100 mg/kg)/day; format: functional; procedure, shortened: as §1
[15] = system: Mus musculus; assay: […] percent increase in life span of mice injected intraperitoneally with P-388 leukemia after administration (16 mg/kg)/day; format: functional; procedure, shortened: as §1
[16] = system: Mus musculus; assay: […] percent increase in life span of mice injected intraperitoneally with P-388 leukemia after administration (400 mg/kg)/day; format: functional; procedure, shortened: as §1
[17] = system: Mus musculus; assay: […] percent increase in life span of mice injected intraperitoneally with P-388 leukemia after administration (6.25 mg/kg)/day; format: functional; procedure, shortened: as §1
[18] = system: Mus musculus; assay: […] percent increase in life span of mice injected intraperitoneally with P-388 leukemia after administration (40 mg/kg)/day; format: functional; procedure, shortened: as §1

| SMILES | IC50 [1] | ID90 [2] | Weight change [4] | other results |
| --- | --- | --- | --- | --- |
| COC1CC(C)(O)Cc2cc3c(c(O)c21)C(=O)c1c(O)cc2c(c1C3=O)OC1OC2(C)C(O)C(N(C)C=O)C1O (stereo not given) | 4300 nM | >5000 nM |  |  |
| COC1C(C)OC(OC2CC(C)(O)Cc3cc4c(c(O)c32)C(=O)c2c(O)cc3c(c2C4=O)OC2OC3(C)C(OC(C)=O)C(N(C)C)C2OC(C)=O)C(OC)C1(C)OC (stereo not given) | 76 nM | 210 nM | -0.6 g | ILS [3]: 41% |
| CNC1C(O)C2Oc3c(cc(O)c4c3C(=O)c3cc5c(c(O)c3C4=O)C(OC)CC(C)(O)C5)C(C)(O2)C1O (stereo not given) | 380 nM | 110 nM | -1.3 g | ILS [5]: 73% |
| CSC1CC(C)(O)Cc2cc3c(c(O)c21)C(=O)c1c(O)cc2c(c1C3=O)OC1OC2(C)C(O)C(N(C)C)C1O (stereo not given) | 130 nM | 340 nM | -3.1 g | ILS [6]: 37% |
| CNC1C(O)C2Oc3c(cc(O)c4c3C(=O)c3cc5c(c(O)c3C4=O)C(OC3OC(C)C(OC)C(C)(OC)C3OC)CC(C)(O)C5)C(C)(O2)C1O (stereo not given) | 880 nM | >1000 nM | -0.6 g | ILS [7]: 24% |
| COC1CC(C)(O)Cc2cc3c(c(O)c21)C(=O)c1c(O)cc2c(c1C3=O)OC1OC2(C)C(O)C(N(C)C)C1O (stereo not given) | 61 nM | 130 nM | -0.4 g | ILS [8]: 197% |
| COC1C(C)OC(OC2CC(C)(O)Cc3cc4c(c(OC(C)=O)c32)C(=O)c2c(O)cc3c(c2C4=O)OC2OC3(C)C(OC(C)=O)C(N(C)C)C2OC(C)=O)C(OC)C1(C)OC (stereo not given) | 17 nM | 41 nM | -0.1 g | ILS [9]: 37% |
| COC1C(C)OC(OC2CC(C)(O)Cc3cc4c(c(O)c32)C(=O)c2c(O)cc3c(c2C4=O)OC2OC3(C)C(O)C(N(C)C)C2O)C(OC)C1(C)OC (stereo not given) | 180 nM | 270 nM | -0.2 g | ILS [10]: 93% |
| COC(=O)C1c2cc3c(c(O)c2C(OC2OC(C)C(OC)C(C)(OC)C2OC)CC1(C)O)C(=O)c1c(O)cc2c(c1C3=O)OC1OC2(C)C(O)C(N(C)C=O)C1O (stereo not given) | > 1000 nM | >1000 nM | -0.1 g | ILS [11]: 12% |
| C#CCOC1CC(C)(O)Cc2cc3c(c(O)c21)C(=O)c1c(O)cc2c(c1C3=O)OC1OC2(C)C(O)C(N(C)C)C1O (stereo not given) | 150 nM | 320 nM | -0.7 g | ILS [12]: 41% |
| COC(=O)[C@@H]1c2cc3c(c(O)c2[C@@H](O[C@@H]2O[C@@H](C)[C@H](OC)[C@@](C)(OC)[C@H]2OC)C[C@]1(C)O)C(=O)c1c(O)cc2c(c1C3=O)O[C@H]1O[C@@]2(C)[C@@H](O)[C@@H](N(C)C)[C@@H]1O | 78 nM | 180 nM | -0.5 g | ILS [13]: 49% |
| CN(C)C1C(O)C2Oc3c(cc(O)c4c3C(=O)c3cc5c(c(O)c3C4=O)CCC(C)(O)C5)C(C)(O2)C1O (stereo not given) | 940 nM | 1760 nM | -1.2 g | ILS [14]: 21% |
| CNC1C(O)C2Oc3c(cc(O)c4c3C(=O)c3cc5c(c(O)c3C4=O)C(OC3OC(C)C(OC)C(C)(OC)C3OC)CC(C)(O)C5C(=O)OC)C(C)(O2)C1O (stereo not given) | 360 nM | 900 nM | -0.5 g | ILS [11]: 59% |
| CN(C)C1C(O)C2Oc3c(cc(O)c4c3C(=O)c3cc5c(c(O)c3C4=O)C(OCCBr)CC(C)(O)C5)C(C)(O2)C1O (stereo not given) | 24 nM | 71 nM | -1.3 g | ILS [15]: 60% |
| COC(=O)C1c2cc3c(c(O)c2CCC1(C)O)C(=O)c1c(O)cc2c(c1C3=O)OC1OC2(C)C(O)C(N(C)C)C1O (stereo not given) | 580 nM | 1510 nM | -0.7 g | ILS [3]: 27% |
| CN(C)C1C(O)C2Oc3c(cc(O)c4c3C(=O)c3cc5c(c(O)c3C4=O)C(N=[N+]=[N-])CC(C)(O)C5)C(C)(O2)C1O (stereo not given) | 830 nM | 1760 nM | -0.3 g | ILS [10]: 33% |
| COc1c2c(cc3c1C(OC)CC(C)(O)C3)C(=O)c1c3c(cc(O)c1C2=O)C1(C)OC(O3)C(O)C(N(C)C)C1O (stereo not given) | 4500 nM | 9700 nM | 0.6 g | ILS [9]: 25% |
| CN(C)C1C(O)C2Oc3c(cc(O)c4c3C(=O)c3cc5c(c(O)c3C4=O)CCC(C)(O)C5C(=O)O)C(C)(O2)C1O (stereo not given) | 5600 nM | 14500 nM | 0.2 g | ILS [16]: -4% |
| COC(=O)C1c2cc3c(c(O)c2C(OC2OC(C)C(OC)C(C)(OC)C2OC)CC1(C)O)C(=O)c1c(O)cc2c(c1C3=O)OC1OC2(C)C(OC(C)=O)C(N(C)C)C1OC(C)=O (stereo not given) | 69 nM | 185 nM | -0.3 g | ILS [17]: 3% |
| COCCNC1CC(C)(O)Cc2cc3c(c(O)c21)C(=O)c1c(O)cc2c(c1C3=O)OC1OC2(C)C(O)C(N(C)C)C1O (stereo not given) | 1040 nM | 2910 nM | 0.2 g | ILS [18]: 40% |
| C=CCOC1CC(C)(O)Cc2cc3c(c(O)c21)C(=O)c1c(O)cc2c(c1C3=O)OC1OC2(C)C(O)C(N(C)C)C1O (stereo not given) | 180 nM | 530 nM | 0.3 g | ILS [10]: 25% |
| COC1C(C)OC(OC2CC(C)(O)Cc3cc4c(c(O)c32)C(=O)c2c(O)cc3c(c2C4=O)OC2OC3(C)C(O)C(N(C)C=O)C2O)C(OC)C1(C)OC (stereo not given) | > 1000 nM | >1000 nM | 0.1 g | ILS [3]: 0% |
| CN(C)C1C(O)C2Oc3c(cc(O)c4c3C(=O)c3cc5c(c(O)c3C4=O)C(N)CC(C)(O)C5)C(C)(O2)C1O (stereo not given) | 970 nM | 2000 nM | 0.2 g | ILS [18]: 47% |
